Consider eight compounds from ChEMBL document CHEMBL5038602, “Potent Lys Patch-Containing Stapled Peptides Targeting PCSK9” (J Med Chem, 2021).

Calls of active or inactive are those of the source. The calls are words filed in the database; no cut-off is given here. Positions of bridges follow the written chain, without caps; N, C: chain ends. Non-standard residues stand in square brackets, D forms with d. Residues, ends and D or L forms follow the SMILES beside them. ξ: configuration not given here. ξK = NCCCCC(N)C(=O)O; ξA = CC(N)C(=O)O

The target in data set [1] is Proprotein convertase subtilisin/kexin type 9 (Homo sapiens, UniProt Q8NBP7). As to the kind of experiment: Binding affinity to human PCSK9 by surface plasmon resonance. The method in brief:
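Recombinant human His-tagged PCSK9 (Gln31–Gln692, HEK293-expressed) at 14 µg/mL amine-coupled onto Ni-NTA chip, ~1000–4000 RU. Buffer 25 mM Tris-HCl, 5 mM CaCl2, 100 mM NaCl, 0.01% P20, pH 7.5, 5% DMSO in running buffer. 25°C. Double-referenced sensorgrams; KD from steady-state equilibrium responses fit to a 4-parameter model, or kinetics fit 1:1.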
On the technique in general: Surface plasmon resonance follows binding to a sensor surface in real time, without labels.

The next data set deals with HepG2. As to the kind of experiment: Cytotoxicity against human HepG2 cells assessed as reduction in cell viability at 0.4 to 10 uM for 48 hrs by SRB assay. The format is toxicity, cell-based. Conditions: hepg2, 48 h, dose 0.4-10 µM. The method in brief:
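HepG2 cells seeded 2000/well 24 h before treatment. Compounds at 0.4, 1.1, 3.3 and 10 µM in DMEM, 48 h at 37°C. SRB staining 30 min at 37°C, dye dissolved in 10 mM Tris base, absorbance at 560 nm. Triplicate wells averaged and normalized to untreated cells.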

Sequence of Proprotein convertase subtilisin/kexin type 9 (Q8NBP7 31-152 limits assumed): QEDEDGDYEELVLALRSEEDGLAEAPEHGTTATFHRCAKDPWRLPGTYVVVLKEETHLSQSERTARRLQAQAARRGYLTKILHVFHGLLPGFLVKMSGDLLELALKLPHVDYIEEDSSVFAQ
Sequence of Proprotein convertase subtilisin/kexin type 9 (Q8NBP7 153-692 limits assumed): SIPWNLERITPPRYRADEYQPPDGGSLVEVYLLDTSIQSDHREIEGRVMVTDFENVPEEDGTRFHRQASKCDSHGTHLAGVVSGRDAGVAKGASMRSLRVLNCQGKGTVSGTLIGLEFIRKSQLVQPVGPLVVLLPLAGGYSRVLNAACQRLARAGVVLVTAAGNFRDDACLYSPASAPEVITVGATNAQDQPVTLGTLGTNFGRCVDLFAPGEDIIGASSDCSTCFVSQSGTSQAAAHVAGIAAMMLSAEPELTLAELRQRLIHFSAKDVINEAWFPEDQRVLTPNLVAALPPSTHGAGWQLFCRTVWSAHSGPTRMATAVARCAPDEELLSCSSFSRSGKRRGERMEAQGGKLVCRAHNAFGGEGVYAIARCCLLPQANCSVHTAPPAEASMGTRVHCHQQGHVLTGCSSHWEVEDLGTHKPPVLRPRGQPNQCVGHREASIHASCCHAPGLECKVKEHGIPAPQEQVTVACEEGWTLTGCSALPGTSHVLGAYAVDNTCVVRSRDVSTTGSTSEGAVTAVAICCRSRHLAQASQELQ

By Kd is commonly meant the concentration at which binding is half-saturated. A high value points to lower affinity. In data set [1], `CC(=O)N[C@H](C(=O)N[C@H](C(=O)N[C@@H](Cc1ccccc1)C(=O)N[C@H](C(=O)N[C@@H](CO)C(=O)N[C@@H](Cc1c[nH]c2ccccc12)C(=O)N[C@H]1CCCCNC(=O)C[C@@H](C(=O)N[C@@H](Cc2c[nH]c3ccccc23)C(=O)N[C@H](C(=O)N[C@@H](CCCCN)C(=O)N[C@@H](CCCCN)C(=O)N[C@@H](C)C(=O)N[C@@H](CCCCN)C(=O)N[C@@H](CCCCN)C(=O)N[C@H](CCCCN)C(N)=O)C(C)C)NC(=O)[C@H](CC(C)C)NC(=O)[C@H](Cc2ccc(O)cc2)NC(=O)[C@H](CCC(=O)O)NC1=O)[C@@H](C)O)C(C)C)[C@@H](C)O` registered a Kd of 133 nM.
Regarding `CC(=O)N[C@@H](Cc1cnc[nH]1)C(=O)N[C@H](C(=O)N[C@@H](Cc1ccccc1)C(=O)N[C@@H](CC(N)=O)C(=O)N[C@@H](CO)C(=O)N[C@@H](Cc1c[nH]c2ccccc12)C(=O)N[C@@H](CCC(=O)O)C(=O)N[C@@H](CCC(=O)O)C(=O)N[C@@H](Cc1ccc(O)cc1)C(=O)N[C@@H](CC(C)C)C(=O)N[C@@H](CC(=O)O)C(=O)N[C@@H](Cc1c[nH]c2ccccc12)C(=O)N[C@H](C(=O)NC(CCCCN)C(=O)NC(CCCCN)C(=O)NC(CCCCN)C(N)=O)C(C)C)C(C)C` (stereo partly specified) (Ac-HVFNSWEEYLDWV[ξK][ξK][ξK]-NH2), the Activity result with HepG2 is given as “Non-Toxic”. Moreover, in data set [1], the equilibrium dissociation constant (Kd) turned out to be 1100 nM.
Taken in the same sequence, the figures for `CC(=O)N[C@@H](Cc1cnc[nH]1)C(=O)N[C@H](C(=O)N[C@@H](Cc1ccccc1)C(=O)N[C@@H](CC(N)=O)C(=O)N[C@@H](CO)C(=O)N[C@@H](Cc1c[nH]c2ccccc12)C(=O)N[C@H]1CCCCNC(=O)C[C@@H](C(=O)N[C@@H](Cc2c[nH]c3ccccc23)C(=O)N[C@H](C(N)=O)C(C)C)NC(=O)[C@H](CC(C)C)NC(=O)[C@H](Cc2ccc(O)cc2)NC(=O)[C@H](CCC(=O)O)NC1=O)C(C)C` (Ac-HVFNSWKEYLDWV-NH2; lactam 7-11) were “Non-Toxic” and 5300 nM.
The corresponding values for `CC(=O)N[C@@H](Cc1cnc[nH]1)C(=O)N[C@H](C(=O)N[C@@H](Cc1ccccc1)C(=O)N[C@@H](CC(N)=O)C(=O)N[C@@H](CO)C(=O)N[C@@H](Cc1c[nH]c2ccccc12)C(=O)N[C@H]1CCCCNC(=O)C[C@@H](C(=O)N[C@@H](Cc2c[nH]c3ccccc23)C(=O)N[C@H](C(=O)N[C@@H](CCCCN)C(=O)N[C@@H](CCCCN)C(=O)N[C@@H](CCCCN)C(=O)N[C@@H](CCCCN)C(=O)N[C@@H](CCCCN)C(=O)N[C@@H](CCCCN)C(N)=O)C(C)C)NC(=O)[C@H](CC(C)C)NC(=O)[C@H](Cc2ccc(O)cc2)NC(=O)[C@H](CCC(=O)O)NC1=O)C(C)C` (Ac-HVFNSWKEYLDWVKKKKKK-NH2; lactam 7-11) are “Non-Toxic” and 19 nM.
`CC(=O)N[C@H](C(=O)N[C@H](C(=O)N[C@@H](Cc1ccccc1)C(=O)N[C@H](C(=O)N[C@@H](CO)C(=O)N[C@@H](Cc1c[nH]c2ccccc12)C(=O)N[C@@H](CCC(=O)O)C(=O)N[C@@H](CCC(=O)O)C(=O)N[C@@H](Cc1ccc(O)cc1)C(=O)N[C@@H](CC(C)C)C(=O)NC(C)C(=O)N[C@@H](Cc1c[nH]c2ccccc12)C(=O)N[C@H](C(=O)N[C@@H](CCCCN)C(=O)N[C@@H](CCCCN)C(=O)N[C@@H](CCCCN)C(=O)N[C@@H](CCCCN)C(=O)N[C@@H](CCCCN)C(=O)N[C@@H](CCCCN)C(N)=O)C(C)C)[C@@H](C)O)C(C)C)[C@@H](C)O` (stereo partly specified) (Ac-TVFTSWEEYL[ξA]WVKKKKKK-NH2): the Kd in data set [1] was determined as 72.5 nM.
As for Ac-TVATSWEEYLDWV-NH2, the result in data set [1] was inactive.
As to Ac-TVFTSWEEALDWV-NH2, the Activity result with HepG2 is recorded as “Non-Toxic”.
On to Ac-TVFTSWEEYLAWV-NH2, for which, in data set [1], the Kd came to 8600 nM.
